Screening data: PubChem, several laboratories
A selection: hits, their analogues and other compounds. The true share with any hit is near 1.6%.
HSV augment = enhancers of HSV replication in host cells, fold increase, host cell viability; 0.005% of 220,000 active; maximum fold increase; AID 1956, 2009; HSV replication augmentation in cells; in the data active = maximum fold increase above about 1.5; inconclusive = no clear call, values can overlap the other calls; tested in PC3 cells
PKD1 inh = inhibitors of human PKD1 kinase, biochemical, fluorescence polarization. inhibition, % (concentration not given with the values). PKD1 kinase fluorescence polarization assay. Serine/threonine-protein kinase D1 (Homo sapiens), Q15139. 0.056% of 200,000 active. AID 797, 2007; in the data active = inhibition above about 50%
Target sequence (Q15139 whole entry, looked up): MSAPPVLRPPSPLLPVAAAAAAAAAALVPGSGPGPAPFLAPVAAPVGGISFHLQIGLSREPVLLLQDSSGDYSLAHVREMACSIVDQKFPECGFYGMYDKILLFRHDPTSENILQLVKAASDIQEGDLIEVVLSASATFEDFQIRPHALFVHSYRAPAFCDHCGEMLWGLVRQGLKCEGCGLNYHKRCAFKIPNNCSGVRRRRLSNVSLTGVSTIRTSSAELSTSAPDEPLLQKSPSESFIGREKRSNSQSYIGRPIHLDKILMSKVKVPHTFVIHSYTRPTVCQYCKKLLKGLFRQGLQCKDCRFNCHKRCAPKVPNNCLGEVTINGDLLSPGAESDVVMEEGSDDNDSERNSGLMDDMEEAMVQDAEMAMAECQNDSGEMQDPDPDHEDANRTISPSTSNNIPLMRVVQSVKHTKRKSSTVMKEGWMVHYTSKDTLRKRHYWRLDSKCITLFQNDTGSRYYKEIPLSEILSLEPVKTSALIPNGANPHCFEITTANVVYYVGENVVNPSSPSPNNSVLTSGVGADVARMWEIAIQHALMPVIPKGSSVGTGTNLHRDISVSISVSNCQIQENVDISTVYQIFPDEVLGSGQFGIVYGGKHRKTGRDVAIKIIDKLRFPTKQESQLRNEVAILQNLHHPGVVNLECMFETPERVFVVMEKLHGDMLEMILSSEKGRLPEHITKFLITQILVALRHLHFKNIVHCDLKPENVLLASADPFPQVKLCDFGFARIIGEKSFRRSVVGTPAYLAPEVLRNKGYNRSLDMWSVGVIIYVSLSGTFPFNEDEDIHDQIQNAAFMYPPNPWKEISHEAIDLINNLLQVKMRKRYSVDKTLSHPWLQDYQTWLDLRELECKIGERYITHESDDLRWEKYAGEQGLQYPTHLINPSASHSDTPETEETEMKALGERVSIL
ABCG2 block = ABCG2 efflux pump inhibitors, primary screen, multiplex with ABCB1, IgMXP3 cells, flow cytometry. Broad substrate specificity ATP-binding cassette transporter ABCG2 (Homo sapiens), Q9UNQ0. 0.1% of 190,000 active. JC-1 efflux. inhibition, % at 6.6 µM. AID 1325, 2008;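 active = inhibition above 80%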;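 also: 0% = DMSO and 100% = nicardipine control wells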
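Incubation: cells with compound and JC-1, 10 min at 25 °C, rotating, no wash / Test system: IgMXP3 (ABCG2) plus far-red-tagged CCRF-Adr (ABCB1) cells / Compound dosing: one concentration, 6.6 µM final / Also added: JC-1 fluorescent substrate / Evaluation: efflux inhibition in percent versus controls / Detection: flow cytometry, 530 nm JC-1 signal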
PHOSPHO1 inh = PubChem AID 1565. 1.1% of 290,000 active. inhibition, % at 13.3 µM. recombinant PHOSPHO1, absorbance phosphatase assay. Phosphoethanolamine/phosphocholine phosphatase (Homo sapiens), Q8TCT1; in the data active = inhibition above about 60%
ABCB1 inh = ABCB1 efflux pump inhibitors, primary screen, cell-based, multiplex, flow cytometry, ABCG2 counter-screen; AID 1326, 2008; CCRF-Adr cells, JC-1 efflux; 0.067% of 190,000 active; inhibition, % at 6.6 µM; ATP-dependent translocase ABCB1 (Homo sapiens), P08183; in the data active = inhibition above about 40%;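 also: 0% = vehicle and 100% = reference inhibitor; higher value means more JC-1 retained so stronger ABCB1 efflux block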
p47phox inh = p47phox/p22phox peptide binding inhibitors, primary screen, biochemical, uHTS, NADPH oxidase regulatory subunit. Neutrophil cytosol factor 1 (Homo sapiens), P14598. fluorescence polarization, 2 h. inhibition, % at 24.7 µM. 0.53% of 220,000 active. AID 1274, 2008;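 active = inhibition above about 30%, limit read from the data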;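 also: 0% = p47phox with labelled peptide and 100% = labelled peptide alone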
* = called active by the depositor; i = inactive; ? = inconclusive; · = no result given.

SMILES	HSV augment	PKD1 inh	ABCG2 block	PHOSPHO1 inh	ABCB1 inh	p47phox inh
CCSc1nnc([C@@H]2CCCN2C(=O)OC(C)(C)C)o1	i	-1	0	67*	0	-16
COc1ccc(S(=O)(=O)Nc2nnc(CC(C)(C)C)s2)cc1	i	-3	0	28	0	-4
Cc1nc2cc3nc(C)sc3cc2s1	i	-10	2	68*	0	3
CCN(C(=O)c1coc(=O)c(Br)c1)c1ccc2c(c1)OCO2	i	6	1	74*	0	-5
O=[N+]([O-])c1ccc(Nc2c3ccccc3nc3ccccc23)cc1	i	67*	16	-12	1	-18
Cc1ccc(C)c(S(=O)(=O)N2CCC(c3nc4c(nnn4Cc4ccc5c(c4)OCCO5)c(=O)[nH]3)CC2)c1	·	·	·	33	·	·
Cc1ccc(OCc2nnc(SCc3nc4ccccc4[nH]3)n2Cc2ccco2)cc1	i	19	5	84*	1	-10
Cc1ccc(CC(=S)N2CCOCC2)cc1	i	0	2	36	1	4
N#Cc1cccc(NC(=O)Cc2ccccc2)c1	i	-4	5	62*	0	5
Cc1nnc(SCC(=O)c2cc(C)n(-c3ccc4c(c3)OCO4)c2C)s1	i	1	17	92*	1	-7
O=C(CSc1nnc2c3ccccc3c3ccccc3c2n1)Nc1ccccc1F	·	5	-1	94*	0	-105
c1ccc(-c2cnnc(SCc3cn4cccnc4n3)n2)cc1	i	-1	0	76*	0	-5
CN(C)c1ccc(NC(=O)c2sc(SCC(=O)Nc3nccs3)nc2N)cc1	i	-6	1	67*	0	-7
Cc1cccc(-n2c(CNC(=O)c3ccc(S(=O)(=O)N4CCCC4)cc3)n[nH]c2=S)c1	i	-2	-1	80*	-1	-10
Cn1nccc1C(=O)NC1CC(C)(C)Cc2c1cnn2-c1ccc(F)cc1 (stereo not drawn)	·	·	·	36	·	·
CCN1CCN(Cc2ccc(NC(=O)c3cc(NC(=O)c4cc5cccc(OC)c5o4)cc(OC)c3)cc2C(F)(F)F)CC1	i	·	·	-3	·	57*
COCCCNC(=O)c1ccc2c3c(onc13)-c1ccccc1C2=O	i	·	·	29	·	-44
C=CCn1c(CSc2nc3ccccc3s2)nnc1SCC(=O)OCC	i	-12	1	17	1	0
CNC(=O)COC(=O)c1cc(-c2ccco2)nc2ccccc12	i	·	·	-2	·	-2
CCCOc1ccccc1C(=O)Nc1ccc(S(=O)(=O)N2CCN(C)CC2)cc1	·	·	·	-18	·	·
COC(=O)c1cc(S(=O)(=O)N(C)c2ccc(C)c(C)c2)c[nH]1	·	·	·	23	·	·
Cc1ccccc1NC(=O)Cc1nc(COC(=O)CSc2ccccc2)cs1	·	·	·	37	·	·
COCCNC(=O)Cn1c(=O)oc2cc(S(=O)(=O)N3CC(C)CC(C)C3)ccc21 (stereo not drawn)	·	·	·	22	·	·
CCOC(=O)CC(=O)CSc1nc2c(cc1C#N)CCCCCC2	i	·	12	76*	0	-9
CC(=O)c1ccc(-n2c(-c3cc(-c4ccco4)[nH]n3)n[nH]c2=S)cc1	?	7	-1	97*	0	-12
SMILES	HSV augment	PKD1 inh	ABCG2 block	PHOSPHO1 inh	ABCB1 inh	p47phox inh
COc1ccc(NC(=O)C2CCC(=O)N2S(=O)(=O)c2ccc(C)cc2)cc1Cl (stereo not drawn)	·	·	·	35	·	·
CCOC(=O)C1CCN(c2cc3c(cc2NC(=O)c2ccc(OC)c(OC)c2)n(C)c(=O)n3C)CC1	·	·	·	22	·	·
O=C(Nc1ccccc1C(=O)N1CCCC1)C1COc2ccccc2O1 (stereo not drawn)	i	66*	1	16	1	3
COc1ccccc1/C=C/C=N/n1c(-c2ccco2)n[nH]c1=S	i	·	·	85*	·	-5
Cc1ccc(C(=O)Nc2cccc([N+](=O)[O-])c2)cc1S(=O)(=O)Nc1ccc(C(=O)O)cc1	i	-5	-4	2	-1	60*
O=C(O)/C(=C\c1ccco1)NC(=O)c1cccc2ccccc12	i	-3	0	16	0	127*
O=C(COc1ccc(Br)cc1)N(Cc1ccccc1)c1ccccn1	i	8	39	8	2	2
CCOC(=O)c1cc(C#N)c(SCC(=O)c2cc(C#N)c(SC)nc2C)nc1C	·	·	·	73*	·	·
O=C(c1cccc(Oc2ccc([N+](=O)[O-])cc2)c1)N1CCOCC1	·	·	·	63*	·	·
CC1CC(C)CN(c2ccc(-n3cnnn3)cc2[N+](=O)[O-])C1 (stereo not drawn)	i	0	7	60*	0	-2
CCC(C)N1CC(C(=O)NC2CCCCC2)CC1=O (stereo not drawn)	i	-2	-1	-1	0	·
CCn1c(SCC(=O)N/N=C/C(C)=C/c2ccco2)nnc1-c1ccccc1	i	8	23	70*	1	-10
Cc1csc(Nc2nc(N)c(C(=O)Nc3ccccc3)o2)n1	·	·	·	24	·	·
O=C(c1ccc(CNc2c(NC3CCCCC3)c(=O)c2=O)cc1)N1CCc2ccccc21	i	2	-2	-3	-1	-43
O=C(COc1ccc2c3c(c(=O)oc2c1)CCC3)NCCCN1CCOCC1	·	·	·	62*	·	·
CCCN1C(=O)/C(=C/c2c(NCCCOCC)nc3c(C)cccn3c2=O)SC1=S	?	-1	63	13	68*	-54
CCOC(=O)N1C2=NC(C(=O)OC)=C(C(=O)OC)[C@@H]3N(C)c4ccccc4[C@]23C[C@H]1C(=O)OC	i	·	·	22	·	-6
Cc1cc(-c2csc(N)n2)c(C)n1CCC(C)C	i	-7	2	102*	0	-7
COc1ccc(NC(=O)COc2ccc(Br)cc2)c(OC)c1	·	·	·	60*	·	·
COC(=O)CSc1nc2nc(C)c(Br)cc2[nH]1	i	-6	1	73*	0	-22
CCOC(=O)C1CCN(C(=O)CCc2ccc(S(=O)(=O)NC(C)C)cc2)CC1	·	·	·	-8	·	·
CCOC(=O)CSC1=C(C#N)C(c2ccc(C)cc2)C2=C(CCCC2=O)N1 (stereo not drawn)	i	1	20	92*	2	-21
O=C(Cn1nnc(-c2ccccc2F)n1)NCc1ccco1	i	8	5	66*	0	-4
O=C(CSc1nnc(-c2cccnc2)n1Cc1ccco1)c1ccccc1	·	4	11	-46	1	-4
O=C(NCCc1cccc(C(F)(F)F)c1)C1CCC(=O)N(Cc2ccc(Cl)cc2)C1 (stereo not drawn)	·	·	·	68*	·	·
CSc1ccc(CNCC2CCCO2)cc1 (stereo not drawn)	·	·	·	-24	·	·
